Assay results pooled from the literature.
Each line is one published result; the experiments were not run side by side.
CYP1A2: Cytochrome P450 1A2 (CYP1A2, Homo sapiens, UniProt P05177)
CYP3A4: Cytochrome P450 3A4 (CYP3A4, Homo sapiens, UniProt P08684)

O=C(Nc1ncc([N+](=O)[O-])s1)c1cccs1  CC50 (BHK-21; cell growth or viability, MTT): > 1 µM
CCS(=O)(=O)N1CC(CC#N)(n2cc(-c3ncnc4[nH]ccc34)cn2)C1  CC50 (Vero; cell growth or viability, resazurin): > 60 µM
COC(=O)C1CCN(C(=O)c2ccc(NCc3cnc4nc(N)nc(N)c4n3)cc2)CC1  inhibition (CYP1A2; enzyme activity, inhibitor, luciferase; 10 µM): -8.49%
NCCc1ccccn1  ΔTm (CYP3A4; thermal stability): -0.1 °C
O=C(Nc1ccc(O)cc1)c1ccccc1O  CC50 (BHK-21; cell growth or viability, MTT): > 1000 µM
CCc1cc(/C(C)=N/OCc2ccc(C3CCCCC3)c(C(F)(F)F)c2)ccc1CN1CC(C(=O)O)C1  inhibition (CYP3A4; enzyme activity, inhibitor; human, liver microsomes; 200 µM, 20 min, midazolam probe): 11.5%
Cc1cccc(F)c1N1CCC(N2Cc3cn(CC(C)(F)F)nc3N(Cc3ccccc3C(F)(F)F)C2=O)CC1  IC50 (CYP3A4; enzyme activity, inhibitor; human, liver microsomes; midazolam probe): > 10 µM
CCCCCCCC(=O)N[C@@H](CCCCN)C(=O)N[C@@H](CCCCN)C(=O)N[C@@H](C)C(=O)N[C@@H](CC(C)C)C(=O)N[C@@H](CCCCN)C(=O)N[C@@H](CC(C)C)C(=O)N[C@@H](C)C(=O)N[C@@H](CCCCN)C(=O)N[C@@H](CCCCN)C(=O)N1CCC[C@H]1C(=O)N[C@@H](CC(C)C)C(=O)N[C@@H](CCCCN)C(=O)N[C@@H](CC(C)C)C(=O)N[C@@H](CC(C)C)C(=O)N[C@@H](CCCCN)C(N)=O  Cmax (female CD-1 mouse, blood; intravenous, 3 mg/kg, single dose): 1420 ng/mL
Cc1nc2c([nH]1)c(=O)n(C)c(=O)n2Cc1ccco1  inhibition (CYP1A2; enzyme activity, inhibitor; human, liver microsomes; 40 µM): 71%
O=c1[nH]cnc2c1nnn2-c1cccc(Cl)c1  CC50 (BHK-21; cell growth or viability, MTT): > 1000 µM
CN[C@H](CC(C)C)C(=O)N[C@H]1C(=O)N[C@@H](CC(N)=O)C(=O)N[C@H]2C(=O)NC3C(=O)N[C@H](C(=O)N[C@H](C(=O)NCCC[N+](C)(C)C)c4cc(O)cc(O)c4-c4cc3ccc4O)[C@H](O)c3ccc(c(Cl)c3)Oc3cc2cc(c3OC2OC(CO)C(O)[C@H](O)[C@@H]2O[C@H]2CC(C)(NCc3ccc(-c4ccc(Cl)cc4)cc3)[C@H](O)[C@H](C)O2)Oc2ccc(cc2Cl)[C@H]1O (some centres unmarked)  Cmax (mouse, plasma; intravenous, 50 mg/kg): 58900 ng/mL
Cc1cc(C)nc(Nc2ncc(C(=O)NCCc3c(C)[nH]c4ccccc34)cn2)c1  microsomal CLint (metabolic stability; cynomolgus monkey, liver microsomes; 1 µM): 99 µL/min/mg
O=C1NC(=O)/C(=C\c2ccc3ccccc3c2)S1  CC50 (BHK-21; cell growth or viability, MTT): > 100 µM
CCC[C@@](N)(CO)CCc1ccc(OCCCCCC(C)C)cc1  IC50 (CYP1A2; enzyme activity, inhibitor): > 50 µM
